Here are results for twelve molecules from ChEMBL document CHEMBL1156988, “Synthesis and antibacterial studies of binaphthyl-based tripeptoids. Part 1” (2010).

Test [1] has as its system Staphylococcus aureus. Nature of the test: Antibacterial activity against Staphylococcus aureus 6538P after overnight incubation. It is filed as functional. The method, boiled down: (§1)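 Strains were grown in Luria Broth. Overnight stationary-phase cultures were diluted 1:1000 into fresh medium with twofold compound dilutions, highest typically 128 µg/ml, in 96-well plates. Incubated overnight at 37 °C. MIC recorded as the […].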

The test system of test [2] is Staphylococcus epidermidis. Kind of test: Antibacterial activity against Staphylococcus epidermidis ATCC 700562 after overnight incubation. It is filed as functional.
In test [3] the test system is Enterococcus faecium. Nature of the test: Antibacterial activity against vancomycin-resistant Enterococcus faecium 243 after overnight incubation.
Test [4] relates to Enterococcus faecium. Kind of test: Antibacterial activity against vancomycin-resistant Enterococcus faecium 449 after overnight incubation.
The subject of test [5] is Enterococcus faecium. Kind of test: Antibacterial activity against vancomycin-resistant Enterococcus faecium 820 after overnight incubation.
For test [6], the system named is Enterococcus faecium. Kind of test: Antibacterial activity against vancomycin-resistant Enterococcus faecium 987 after overnight incubation.
The subject of test [7] is Staphylococcus aureus. Kind of test: Antibacterial activity against vancomycin intermediate Staphylococcus aureus after 24 hrs. It is filed as functional. Put shortly:
(§2)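 Broth microdilution in cation-adjusted Mueller Hinton II broth, inoculum 1 × 10^6 CFU/mL. Inoculum was added 1:1 to twofold serial compound dilutions in triplicate wells. Plates were incubated 24 h at 37 °C. MIC was taken as the lowest dilution giving complete growth inhibition. Strains: wild type ATCC 6538P, Mu50 ATCC 700699, MRSA ATCC 43300.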

For test [8], the system named is Staphylococcus aureus. Nature of the test: Antibacterial activity against methicillin sensitive Staphylococcus aureus after 24 hrs. Format: functional. Put shortly:
as §2

Test [9] has as its system Staphylococcus aureus. Kind of test: Antibacterial activity against methicillin-resistant Staphylococcus aureus ATCC 43300 after 24 hrs. Format: functional. As to conditions: ATCC 43300, 24 h. The method, boiled down: as §2
The test system of test [10] is Staphylococcus epidermidis. Nature of the test: Antibacterial activity against Staphylococcus epidermidis ATCC 700562 after 24 hrs. Format: functional. As to conditions: ATCC 700562, 24 h. Put shortly:
(§3)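 Micro-broth dilution in cation-adjusted Mueller Hinton II broth, inoculum 1 × 10^6 CFU per mL, added to triplicate wells of twofold serially diluted compound. Incubated 24 h at 37 °C. MIC taken as the lowest dilution giving complete growth inhibition.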

The test system of test [11] is Enterococcus faecium. Kind of test: Antibacterial activity against vancomycin-resistant clinical isolate Enterococcus faecium after 24 hrs. It is filed as functional.
Test [12] concerns Enterococcus faecium. Nature of the test: Antibacterial activity against vancomycin sensitive clinical isolate Enterococcus faecium after 24 hrs. Format: functional.
The test system of test [13] is Staphylococcus aureus. Kind of test: Antibacterial activity against Staphylococcus aureus 6538P after 24 hrs. Format: functional. Put shortly:
as §3

Test [14] has as its system Enterococcus faecium. Kind of test: Antibacterial activity against vancomycin-resistant Enterococcus faecium 243 after 24 hrs. As to conditions: Enterococcus faecium, 243, 24 h.
In test [15] the test system is Enterococcus faecium. Kind of test: Antibacterial activity against vancomycin-resistant Enterococcus faecium 449 after 24 hrs. As to conditions: Enterococcus faecium, 449, 24 h.
In test [16] the test system is Enterococcus faecium. Kind of test: Antibacterial activity against vancomycin-resistant Enterococcus faecium 820 after 24 hrs. As to conditions: Enterococcus faecium, 820, 24 h.
Test [17] concerns Enterococcus faecium. Nature of the test: Antibacterial activity against vancomycin-resistant Enterococcus faecium 987 after 24 hrs. As to conditions: Enterococcus faecium, 987, 24 h.
The subject of test [18] is Staphylococcus aureus. Kind of test: Antibacterial activity against vancomycin intermediate Staphylococcus aureus after overnight incubation. It is filed as functional. Put shortly:
as §1

Where [19] appears, read: Staphylococcus aureus, 6538P, read-out: MIC.
Where [20] appears, read: Enterococcus faecium, 243, read-out: MIC.
Setting [21] is: Enterococcus faecium, 449, read-out: MIC.
Where [22] appears, read: Enterococcus faecium, 820, read-out: MIC.
Where [23] appears, read: Enterococcus faecium, 987, read-out: MIC.

Each structure is given as a SMILES string. Values after ≈ are worked out from the molar mass of the structure shown.

Take `CNC(=N)NCCC[C@@H](NC(=O)[C@@H](CCCCN)NC(=O)COc1ccc2ccccc2c1-c1c(OCCC(C)C)ccc2ccccc12)C(=O)N[C@@H](CC(C)C)C(=O)OCc1ccccc1.Cl.Cl`: the MIC – broadly, the lowest concentration that inhibits growth of the organism – in test [1] (setting [19]) was 3.13 µg/mL; in test [2] it was 3.13 µg/mL; in test [3] (setting [20]), 25 µg/mL; in test [4] (setting [21]), 25 µg/mL; in [5] (setting [22]), 25 µg/mL; in [6] (setting [23]), 25 µg/mL.

On to `CC(C)CCOc1ccc2ccccc2c1-c1c(OCC(=O)N[C@H](CCCCN)C(=O)N[C@H](CCCCN)C(=O)N[C@@H](CC(C)C)C(=O)OCc2ccccc2)ccc2ccccc12.Cl.Cl`, for which the MIC in test [1] (setting [19]) came to 1.95 µg/mL; in [2] it was 1.95 µg/mL; in test [3] (setting [20]), 62.5 µg/mL; in [4] (setting [21]), 31.3 µg/mL; in test [5] (setting [22]), 26.1 µg/mL; in test [6] (setting [23]), 62.5 µg/mL.

Consider `CC(C)CCOc1ccc2ccccc2c1-c1c(OCC(=O)N[C@H](CCCCN)C(=O)N[C@@H](CCCNC(=N)N)C(=O)N[C@H](CC(C)C)C(=O)OCc2ccccc2)ccc2ccccc12.Cl.Cl`, for which the MIC in [7] was 6 µg/mL; in test [8], 6 µg/mL; in test [9] it was 6 µg/mL; in test [10], 3 µg/mL; in test [11], 2 µg/mL; in test [12] it was 16 µg/mL. Further, the MIC in [13] was found to be 3.9 µg/mL; in test [14] it was 15.6 µg/mL; in test [15], 15.6 µg/mL; in test [16], 7.8 µg/mL; in test [17] it was 15.6 µg/mL.

For the molecule `CC(C)CCOc1ccc2ccccc2c1-c1c(OCC(=O)N[C@H](CCCNC(=N)N)C(=O)N[C@H](CCCNC(=N)N)C(=O)N[C@@H](CC(C)C)C(=O)OCc2ccccc2)ccc2ccccc12.Cl.Cl`, the MIC in test [1] (setting [19]) was found to be 1.95 µg/mL; in [2] it was 19.5 µg/mL; in test [3] (setting [20]), 62.5 µg/mL; in [4] (setting [21]), 31.3 µg/mL; in test [5] (setting [22]), 15.6 µg/mL; in [6] (setting [23]), 31.3 µg/mL.

For the molecule `C=CCOc1ccc2ccccc2c1-c1c(OCC(=O)NCC(=O)NCC(=O)N[C@@H](CC=C)C(=O)OCc2ccccc2)ccc2ccccc12`, the MIC in [1] (setting [19]) came to 3.9 µg/mL (≈ 5.69 µM); in test [2], 3.9 µg/mL (≈ 5.69 µM); in test [3] (setting [20]), 62.5 µg/mL (≈ 91.1 µM); in [4] (setting [21]), 31.3 µg/mL (≈ 45.6 µM); in [5] (setting [22]), 15.6 µg/mL (≈ 22.7 µM); in [6] (setting [23]) it was 31.3 µg/mL (≈ 45.6 µM).

Regarding `C=CCOc1ccc2ccccc2c1-c1c(OCC(=O)N[C@H](CCCNC(=N)N)C(=O)OCc2ccccc2)ccc2ccccc12.Cl`, the MIC in test [1] (setting [19]) amounted to 3.3 µg/mL; in [3] (setting [20]) it was 62.5 µg/mL; in test [4] (setting [21]), 62.5 µg/mL; in [5] (setting [22]) it was 62.5 µg/mL; in test [6] (setting [23]), 62.5 µg/mL.

In the case of `C=CCOc1ccc2ccccc2c1-c1c(OCCCC(=O)N[C@H](CCCNC(=N)N)C(=O)OCc2ccccc2)ccc2ccccc12.Cl`, the MIC in test [1] (setting [19]) turned out to be 3.9 µg/mL; in [3] (setting [20]) it was 62.5 µg/mL; in [4] (setting [21]), 62.5 µg/mL; in test [5] (setting [22]), 62.5 µg/mL; in test [6] (setting [23]) it was 125 µg/mL.

As for `CC(C)CCOC(=O)[C@H](CC(C)C)NC(=O)[C@@H](CCCNC(=N)N)NC(=O)[C@@H](CCCCN)NC(=O)COc1ccc2ccccc2c1-c1c(OCCC(C)C)ccc2ccccc12.Cl.Cl`, the MIC in test [18] (read-out: MIC) was found to be 4 µg/mL.

As to `CC(C)CCOc1ccc2ccccc2c1-c1c(OCC(=O)N[C@H](CCCCN)C(=O)N[C@H](CCCNC(=N)N)C(=O)N[C@@H](CC(C)C)c2ncc(Cc3ccccc3)o2)ccc2ccccc12.Cl.Cl`, the minimal inhibitory concentration (MIC) in [18] (read-out: MIC) is 4 µg/mL.

As to `C=CCOc1ccc2ccccc2c1-c1c(OCC(=O)N[C@H](CCCCN)C(=O)N[C@H](CCCNC(=N)N)C(=O)N[C@@H](Cc2ccccc2)C(=O)OC)ccc2ccccc12.Cl.Cl` (stereo in doubt; 81), the MIC in test [1] (setting [19]) came out at 3.9 µg/mL; in test [3] (setting [20]) it was 125 µg/mL; in test [4] (setting [21]), 125 µg/mL; in test [5] (setting [22]) it was 125 µg/mL; in test [6] (setting [23]), 125 µg/mL.

For the molecule `C=CCOc1ccc2ccccc2c1-c1c(OCC(=O)N[C@H](CCCCN)C(=O)N[C@H](CCCNC(=N)N)C(=O)N[C@@H](Cc2ccccc2)C(=O)OC)ccc2ccccc12.Cl.Cl` (stereo in doubt; 82), the minimum inhibitory concentration (MIC) was 7.8 µg/mL in [1]; 125 µg/mL in test [3]; 125 µg/mL in test [4]; 125 µg/mL in test [5]; 125 µg/mL in test [6].

For `CN[C@H](CC(C)C)C(=O)N[C@H]1C(=O)N[C@@H](CC(N)=O)C(=O)N[C@H]2C(=O)N[C@H]3C(=O)N[C@H](C(=O)N[C@H](C(=O)O)c4cc(O)cc(O)c4-c4cc3ccc4O)[C@H](O)c3ccc(c(Cl)c3)Oc3cc2cc(c3O[C@@H]2O[C@H](CO)[C@@H](O)[C@H](O)[C@H]2O[C@H]2C[C@](C)(N)[C@H](O)[C@H](C)O2)Oc2ccc(cc2Cl)[C@H]1O` [VANCOMYCIN], the MIC in test [1] (setting [19]) was 1.56 µg/mL (≈ 1.08 µM); in [2], 3.13 µg/mL (≈ 2.16 µM); in test [18], 6 µg/mL (≈ 4.14 µM); in test [3] (setting [20]), 1.56 µg/mL (≈ 1.08 µM); in test [4] (setting [21]), greater than 25 µg/mL; in test [5] (setting [22]), greater than 25 µg/mL. Further, the MIC in test [6] (setting [23]) is 3.13 µg/mL (≈ 2.16 µM).
